Measured values taken from ChEMBL document CHEMBL3091371, “Cytotoxic and antibacterial marfuraquinocins from the deep South China Sea-derived Streptomyces niveus SCSIO 3406” (J Nat Prod, 2013).
In brackets after ≈: the same amount, converted by molar mass.

Assays:
[1] = test system: Staphylococcus epidermidis; assay: Antibacterial activity against methicillin-resistant Staphylococcus epidermidis clinical isolate shhs-E1 by broth microdilution method; type: functional
Procedure, shortened: (§1)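 Broth microdilution; MIC read as the lowest concentration giving complete growth inhibition in microdilution wells by unaided eye. Clinical isolates from Shanghai Huashan Hospital. Ampicillin and kanamycin as antibacterial controls. Results in μg/mL.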

Staphylococcus aureus [2] = assay: Antibacterial activity against methicillin-resistant Staphylococcus aureus clinical isolate shhs-A1 by broth microdilution method; type: functional; procedure, shortened: as §1
Micrococcus luteus = assay: Antibacterial activity against Micrococcus luteus by broth microdilution method; type: functional
[3] = Antibacterial activity against Aeromonas hydrophila ATCC 7966 by broth microdilution method; type: functional, Aeromonas hydrophila subsp. hydrophila ATCC 7966
Acinetobacter baumannii = assay: Antibacterial activity against Acinetobacter baumannii ATCC 19606 by broth microdilution method; type: functional
Staphylococcus aureus [4] = assay: Antibacterial activity against Staphylococcus aureus ATCC 29213 by broth microdilution method; type: functional
Escherichia coli = assay: Antibacterial activity against Escherichia coli ATCC 25922 by broth microdilution method; type: functional
HepG2 = assay: Cytotoxicity against human HepG2 cells after 72 hrs by SRB assay; type: functional, cell-based; conditions: HepG2, 72 h
Procedure, shortened: (§2)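 Human tumour lines are tested by sulforhodamine B (SRB) staining. Cisplatin (DDP) is the positive control. IC50 is reported in μM as mean ± deviation.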

NCI-H460 = assay: Cytotoxicity against human NCI-H460 cells after 72 hrs by SRB assay; type: functional, cell-based; conditions: NCI-H460, 72 h; procedure, shortened: as §2
MCF7 = assay: Cytotoxicity against human MCF7 cells after 72 hrs by SRB assay; type: functional, cell-based; conditions: MCF7, 72 h; procedure, shortened: as §2
SF-268 = assay: Cytotoxicity against human SF268 cells after 72 hrs by SRB assay; type: functional, cell-based; conditions: SF-268, 72 h; procedure, shortened: as §2

Work on `C=C1CCCC(C)(C)C1CC[C@@]1(C)c2c(O)cc3c(c2O[C@@H]1CO)C(=O)C=C(OC)C3=O` (some centres undefined) yielded an MIC [1] of 8 µg/mL (≈ 18.2 µM), an MIC (Staphylococcus aureus [2]) of over 128 µg/mL and an MIC (Micrococcus luteus) of over 128 µg/mL. The MIC [3] was 128 µg/mL (≈ 291 µM), the MIC (Acinetobacter baumannii) was over 128 µg/mL and the MIC (Staphylococcus aureus [4]) was 8 µg/mL (≈ 18.2 µM). The MIC (Escherichia coli) was 128 µg/mL (≈ 291 µM), the IC50 (HepG2) was 11.9 µM and the IC50 (NCI-H460) was 4.4 µM. It also gave an IC50 (MCF7) of 18.9 µM and an IC50 (SF-268) of 17.9 µM.
`C=C1CCCC(C)(C)C1CC[C@]1(C)c2c(O)cc3c(c2O[C@@H]1CO)C(=O)C=C(OC)C3=O` (some centres undefined) showed an MIC [1] of 8 µg/mL (≈ 18.2 µM), an MIC (Staphylococcus aureus [2]) of over 128 µg/mL and an MIC (Micrococcus luteus) of over 128 µg/mL. The MIC [3] was 128 µg/mL (≈ 291 µM), the MIC (Acinetobacter baumannii) was over 128 µg/mL and the MIC (Staphylococcus aureus [4]) was 8 µg/mL (≈ 18.2 µM). For the same compound, the MIC (Escherichia coli) was 128 µg/mL (≈ 291 µM), the IC50 (HepG2) was 15.5 µM and the IC50 (NCI-H460) was 8.8 µM. The IC50 (MCF7) was 14.8 µM and the IC50 (SF-268) was 18.3 µM.
With `COc1cccc2nc3c(OC/C=C(\C)CCC=C(C)C)cccc3nc12` the MIC [1] was 128 µg/mL (≈ 353 µM), the MIC (Staphylococcus aureus [2]) was over 128 µg/mL and the MIC (Micrococcus luteus) was over 128 µg/mL. The MIC [3] was 128 µg/mL (≈ 353 µM), the MIC (Acinetobacter baumannii) was over 128 µg/mL and the MIC (Staphylococcus aureus [4]) was 128 µg/mL (≈ 353 µM). For the same compound, the MIC (Escherichia coli) was 128 µg/mL (≈ 353 µM), the IC50 (HepG2) was 52.7 µM and the IC50 (NCI-H460) was over 100 µM. It also gave an IC50 (MCF7) of 21.9 µM and an IC50 (SF-268) of 30.4 µM.
Work on `C=C1CCCC(C)(C)C1CC[C@@]1(C)c2c(O)cc3c(c2O[C@@H]1C)C(=O)C=C(OC)C3=O` (some centres undefined) yielded an MIC [1] of 64 µg/mL (≈ 151 µM), an MIC (Staphylococcus aureus [2]) of over 128 µg/mL and an MIC (Micrococcus luteus) of over 128 µg/mL. The MIC [3] was 128 µg/mL (≈ 302 µM), the MIC (Acinetobacter baumannii) was over 128 µg/mL and the MIC (Staphylococcus aureus [4]) was 8 µg/mL (≈ 18.8 µM). The MIC (Escherichia coli) was 128 µg/mL (≈ 302 µM), the IC50 (HepG2) was 17.5 µM and the IC50 (NCI-H460) was 3.7 µM. For the same compound, the IC50 (MCF7) was 12.9 µM and the IC50 (SF-268) was 26.7 µM.
For `CC1(C)S[C@@H]2[C@H](NC(=O)[C@H](N)c3ccccc3)C(=O)N2[C@H]1C(=O)O` [AMPICILLIN], the MIC [1] was 2 µg/mL (≈ 5.72 µM), the MIC (Staphylococcus aureus [2]) was over 128 µg/mL and the MIC (Micrococcus luteus) was 2 µg/mL (≈ 5.72 µM). The MIC [3] was 128 µg/mL (≈ 366 µM), the MIC (Acinetobacter baumannii) was over 128 µg/mL and the MIC (Staphylococcus aureus [4]) was 0.5 µg/mL (≈ 1.43 µM).
`NC[C@H]1O[C@H](O[C@H]2[C@H](O)[C@@H](O[C@H]3O[C@H](CO)[C@@H](O)[C@H](N)[C@H]3O)[C@H](N)C[C@@H]2N)[C@H](O)[C@@H](O)[C@@H]1O` [KANAMYCIN] showed an MIC [1] of 128 µg/mL (≈ 264 µM), an MIC (Staphylococcus aureus [2]) of 0.5 µg/mL (≈ 1.03 µM) and an MIC (Micrococcus luteus) of 0.5 µg/mL (≈ 1.03 µM). For the same compound, the MIC [3] was 0.5 µg/mL (≈ 1.03 µM), the MIC (Acinetobacter baumannii) was 4 µg/mL (≈ 8.26 µM) and the MIC (Staphylococcus aureus [4]) was 0.5 µg/mL (≈ 1.03 µM). The MIC (Escherichia coli) was 0.5 µg/mL (≈ 1.03 µM).
For `C=C1CCCC(C)(C)C1CC[C@]1(C)c2c(O)cc3c(c2O[C@@H]1C)C(=O)C=C(OC)C3=O` (some centres undefined), the MIC [1] was 32 µg/mL (≈ 75.4 µM), the MIC (Staphylococcus aureus [2]) was over 128 µg/mL and the MIC (Micrococcus luteus) was over 128 µg/mL. For the same compound, the MIC [3] was 128 µg/mL (≈ 302 µM), the MIC (Acinetobacter baumannii) was over 128 µg/mL and the MIC (Staphylococcus aureus [4]) was 64 µg/mL (≈ 151 µM). It also gave an MIC (Escherichia coli) of 128 µg/mL (≈ 302 µM), an IC50 (HepG2) of 18.5 µM and an IC50 (NCI-H460) of 18.8 µM. It also gave an IC50 (MCF7) of 18.7 µM and an IC50 (SF-268) of 27.9 µM.
`CC(C)=CCC/C(C)=C/COc1cccc2nc3c(O)cccc3nc12` gave an MIC [1] of 128 µg/mL (≈ 367 µM), an MIC (Staphylococcus aureus [2]) of over 128 µg/mL and an MIC (Micrococcus luteus) of over 128 µg/mL. The MIC [3] was 64 µg/mL (≈ 184 µM), the MIC (Acinetobacter baumannii) was over 128 µg/mL and the MIC (Staphylococcus aureus [4]) was 128 µg/mL (≈ 367 µM). The MIC (Escherichia coli) was 128 µg/mL (≈ 367 µM), the IC50 (HepG2) was 22.3 µM and the IC50 (NCI-H460) was 68.9 µM. It also gave an IC50 (MCF7) of 16.8 µM and an IC50 (SF-268) of 10.2 µM.
